# Experimental data as given in ChEMBL document CHEMBL5724801, “EUbOPEN Chemogenomics Library - Multiplex” (2024).
# Values joined by “and” are separate entries in the source; they are usually repeats but may differ in a detail not shown here. Identical values can stand only once. Non-standard residues stand in square brackets, D forms with d. Residues, ends and D or L forms follow the SMILES beside them.
# Columns and labels:
# [1] = test system: HEK-293T; test: Multiplex assay against HEK293T; assay type: toxicity, cell-based; conditions: human
# In short: (§1)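 On a CQ1 microscope at 37°C and 5% CO2, live cells were imaged after compound addition. They had been stained at seeding with Hoechst33342, BioTracker Green Microtubule Cytoskeleton Dye, MitoTracker Red and Annexin V Alexa Fluor 680. CellPathfinder machine-learning gating assigned cells to Hoechst high-intensity objects or normal cells, normal cells to healthy, pyknosed or fragmented nuclei, and pyknosed cells to mitotic or apoptotic. Tubulin, mitochondrial-mass and membrane-permeability phenotypes are per cents of healthy-nucleus cells.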
# [2] = test system: U2OS; test: Multiplex assay against U2OS; assay type: toxicity, cell-based; conditions: human; in short: as §1
# [3] = 24 h, 1 µM, compound concentration 1 uM
# [4] = 24 h, 10 µM, compound concentration 10 uM
# [5] = 48 h, 1 µM, compound concentration 1 uM
# [6] = 48 h, 10 µM, compound concentration 10 uM
# [7] = 12 h, 1 µM, compound concentration 1 uM
# [8] = 12 h, 10 µM, compound concentration 10 uM
compound,measurement,setting,value
CC(C)C[C@@H]1NC(=O)[C@@H](C(C)C)NC(=O)[C@@H]2CCCN2C(=O)[C@@H](CC(=O)O)NC(=O)[C@@H](Cc2c[nH]c3ccccc23)NC1=O [BQ-123] (cyclo(L[dW][dD]P[dV])),Total Cell Count,[1]; [3],497 and 538
same,Population Apoptotic (%),[1]; [4],25% and 57%
same,Population Fragmented Nuclei (%),[1]; [4],11% and 8%
same,Population Healthy Nuclei (%),[1]; [4],77% and 78%
same,Population Hoechst High Intensity Objects (%),[1]; [4],6% and 7%
same,Population Membrane Permeable-Phenotype (%),[1]; [4],0%
same,Population Mitochondria Different-Phenotype (%),[1]; [4],31% and 50%
same,Population Mitotic Cells (%),[1]; [4],75% and 42%
same,Population Normal (%),[1]; [4],93% and 92%
same,Population Pyknosed Nuclei (%),[1]; [4],11% and 12%
same,Population Tubulin-Different-Phenotype (%),[1]; [4],24% and 18%
same,Total Cell Count,[1]; [4],511 and 302
same,Population Apoptotic (%),[1]; [5],21% and 24%
same,Population Fragmented Nuclei (%),[1]; [5],11%
same,Population Healthy Nuclei (%),[1]; [5],79% and 81%
same,Population Hoechst High Intensity Objects (%),[1]; [5],3% and 5%
same,Population Membrane Permeable-Phenotype (%),[1]; [5],0% and 1%
same,Population Mitochondria Different-Phenotype (%),[1]; [5],22% and 18%
same,Population Mitotic Cells (%),[1]; [5],78% and 75%
same,Population Normal (%),[1]; [5],96% and 94%
same,Population Pyknosed Nuclei (%),[1]; [5],9% and 7%
same,Population Tubulin-Different-Phenotype (%),[1]; [5],15% and 10%
same,Total Cell Count,[1]; [5],719 and 777
same,Population Apoptotic (%),[1]; [6],25% and 40%
same,Population Fragmented Nuclei (%),[1]; [6],16% and 11%
same,Population Healthy Nuclei (%),[1]; [6],77% and 80%
same,Population Hoechst High Intensity Objects (%),[1]; [6],3%
same,Population Membrane Permeable-Phenotype (%),[1]; [6],1% and 0%
same,Population Mitochondria Different-Phenotype (%),[1]; [6],21% and 29%
same,Population Mitotic Cells (%),[1]; [6],75% and 59%
same,Population Normal (%),[1]; [6],96%
same,Population Pyknosed Nuclei (%),[1]; [6],6% and 8%
same,Population Tubulin-Different-Phenotype (%),[1]; [6],15% and 16%
same,Total Cell Count,[1]; [6],756 and 477
same,Population Apoptotic (%),[2]; [7],77% and 83%
same,Population Fragmented Nuclei (%),[2]; [7],20% and 19%
same,Population Healthy Nuclei (%),[2]; [7],69% and 75%
same,Population Hoechst High Intensity Objects (%),[2]; [7],0% and 2%
same,Population Membrane Permeable-Phenotype (%),[2]; [7],1% and 2%
same,Population Mitochondria Different-Phenotype (%),[2]; [7],1% and 0%
same,Population Mitotic Cells (%),[2]; [7],22% and 16%
same,Population Normal (%),[2]; [7],99% and 97%
same,Population Pyknosed Nuclei (%),[2]; [7],9% and 5%
same,Population Tubulin-Different-Phenotype (%),[2]; [7],0% and 8%
same,Total Cell Count,[2]; [7],228 and 118
same,Population Apoptotic (%),[2]; [8],78% and 75%
same,Population Fragmented Nuclei (%),[2]; [8],29% and 25%
same,Population Healthy Nuclei (%),[2]; [8],65% and 70%
same,Population Hoechst High Intensity Objects (%),[2]; [8],2%
same,Population Membrane Permeable-Phenotype (%),[2]; [8],8% and 7%
same,Population Mitochondria Different-Phenotype (%),[2]; [8],1% and 4%
same,Population Mitotic Cells (%),[2]; [8],21% and 25%
same,Population Normal (%),[2]; [8],97%
same,Population Pyknosed Nuclei (%),[2]; [8],4%
same,Population Tubulin-Different-Phenotype (%),[2]; [8],3% and 2%
same,Total Cell Count,[2]; [8],294 and 99
same,Population Apoptotic (%),[2]; [3],69% and 85%
same,Population Fragmented Nuclei (%),[2]; [3],16% and 11%
same,Population Healthy Nuclei (%),[2]; [3],75% and 77%
same,Population Hoechst High Intensity Objects (%),[2]; [3],0%
same,Population Membrane Permeable-Phenotype (%),[2]; [3],2% and 6%
same,Population Mitochondria Different-Phenotype (%),[2]; [3],1% and 0%
same,Population Mitotic Cells (%),[2]; [3],30% and 14%
same,Population Normal (%),[2]; [3],99%
same,Population Pyknosed Nuclei (%),[2]; [3],8% and 10%
same,Population Tubulin-Different-Phenotype (%),[2]; [3],1% and 3%
same,Total Cell Count,[2]; [3],279 and 137
same,Population Apoptotic (%),[2]; [4],92% and 100%
same,Population Fragmented Nuclei (%),[2]; [4],24%
same,Population Healthy Nuclei (%),[2]; [4],67% and 74%
same,Population Hoechst High Intensity Objects (%),[2]; [4],2% and 0%
same,Population Membrane Permeable-Phenotype (%),[2]; [4],8% and 6%
same,Population Mitochondria Different-Phenotype (%),[2]; [4],2% and 8%
same,Population Mitotic Cells (%),[2]; [4],8% and 0%
same,Population Normal (%),[2]; [4],97% and 99%
same,Population Pyknosed Nuclei (%),[2]; [4],7% and 1%
same,Population Tubulin-Different-Phenotype (%),[2]; [4],4%
same,Total Cell Count,[2]; [4],338 and 113
same,Population Apoptotic (%),[2]; [5],77% and 100%
same,Population Fragmented Nuclei (%),[2]; [5],14% and 18%
same,Population Healthy Nuclei (%),[2]; [5],79% and 70%
same,Population Hoechst High Intensity Objects (%),[2]; [5],1%
same,Population Membrane Permeable-Phenotype (%),[2]; [5],3%
same,Population Mitochondria Different-Phenotype (%),[2]; [5],1% and 3%
same,Population Mitotic Cells (%),[2]; [5],22% and 0%
same,Population Normal (%),[2]; [5],98%
same,Population Pyknosed Nuclei (%),[2]; [5],5% and 10%
same,Population Tubulin-Different-Phenotype (%),[2]; [5],3% and 2%
same,Total Cell Count,[2]; [5],407 and 226
same,Population Apoptotic (%),[2]; [6],94% and 81%
same,Population Fragmented Nuclei (%),[2]; [6],19% and 20%
same,Population Healthy Nuclei (%),[2]; [6],70% and 66%
same,Population Hoechst High Intensity Objects (%),[2]; [6],1%
same,Population Membrane Permeable-Phenotype (%),[2]; [6],5%
same,Population Mitochondria Different-Phenotype (%),[2]; [6],2% and 6%
same,Population Normal (%),[2]; [6],98%
same,Population Pyknosed Nuclei (%),[2]; [6],9% and 12%
same,Population Tubulin-Different-Phenotype (%),[2]; [6],3% and 2%
